This note sets out measurements from ChEMBL document CHEMBL2321744 (J Med Chem, 2013).

Each structure is given as a SMILES string. Calls of active or inactive are those of the source. The rule behind the calls is not given here. Some results are limits rather than exact numbers.

For data set [1], the target named is T1, Phospholipase D2 (Homo sapiens, UniProt O14939). Briefly: Inhibition of GFP-tagged PLD2 in human HEK293 cells assessed as deuterated 1-butanol incorporation pretreated for 5 mins prior to substrate addition measured after 30 mins by mass spectrometry.
For a further data set, the target named is T2, Phospholipase D1 (Homo sapiens, UniProt Q13393).
T2 sequence (Q13393 whole entry): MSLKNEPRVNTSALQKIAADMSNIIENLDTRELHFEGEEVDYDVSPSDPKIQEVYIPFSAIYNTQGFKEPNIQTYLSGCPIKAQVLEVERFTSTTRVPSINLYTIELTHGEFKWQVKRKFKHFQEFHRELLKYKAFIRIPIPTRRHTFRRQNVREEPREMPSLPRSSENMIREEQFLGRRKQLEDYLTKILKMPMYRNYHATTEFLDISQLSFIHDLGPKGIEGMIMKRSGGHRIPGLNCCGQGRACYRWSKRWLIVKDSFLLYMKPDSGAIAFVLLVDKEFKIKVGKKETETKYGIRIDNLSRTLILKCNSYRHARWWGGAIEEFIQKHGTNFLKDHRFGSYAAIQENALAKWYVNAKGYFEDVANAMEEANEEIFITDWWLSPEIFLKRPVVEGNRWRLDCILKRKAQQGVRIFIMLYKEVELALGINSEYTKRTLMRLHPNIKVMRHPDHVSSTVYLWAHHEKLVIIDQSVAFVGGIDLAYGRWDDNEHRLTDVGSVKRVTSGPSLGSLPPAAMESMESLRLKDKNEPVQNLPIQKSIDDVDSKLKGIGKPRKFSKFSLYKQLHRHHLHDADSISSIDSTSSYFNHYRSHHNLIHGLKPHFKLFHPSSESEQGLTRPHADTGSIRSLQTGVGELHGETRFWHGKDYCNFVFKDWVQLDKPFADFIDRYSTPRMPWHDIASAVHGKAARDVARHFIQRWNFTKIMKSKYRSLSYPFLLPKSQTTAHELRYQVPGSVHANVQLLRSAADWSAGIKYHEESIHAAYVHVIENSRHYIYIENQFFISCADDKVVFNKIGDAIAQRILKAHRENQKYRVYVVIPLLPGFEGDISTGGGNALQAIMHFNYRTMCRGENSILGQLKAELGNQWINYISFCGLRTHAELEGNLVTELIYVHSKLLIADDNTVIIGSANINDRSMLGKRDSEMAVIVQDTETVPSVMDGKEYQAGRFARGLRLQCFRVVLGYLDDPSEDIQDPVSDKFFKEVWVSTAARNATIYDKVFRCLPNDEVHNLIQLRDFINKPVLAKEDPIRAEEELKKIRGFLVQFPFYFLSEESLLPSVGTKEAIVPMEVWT
Description: Inhibition of PLD1 in human Calu-1 cells assessed as deuterated 1-butanol incorporation pretreated for 5 mins prior to substrate addition measured after 30 mins by mass spectrometry.

Data set [2] can be described thus: in vivo. To be noted: black6 (printed 'balck6'), mouse, brain, ip, 10 mg/kg.
Data set [3] is described as follows: Solubility of the compound in PBS buffer. The class given is physicochemical.
The target of data set [4] is T1, Phospholipase D2. The settings on record: U-87MG ATCC.
Data set [5] in a line: Stability of the compound in PBS buffer up to 48 hrs. Type of data set: physicochemical.
The nature of data set [6]: in vivo. The settings on record: black6 (printed 'balck6'), mouse, lung, ip, 10 mg/kg.
The nature of data set [7]: Cytotoxicity against human U87MG cells assessed as cell viability up to 10 uM by WST-1 assay in presence of 10% FBS relative to control. Type of data set: cell-based. To be noted: u-87mg atcc. The procedure, abridged:
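U87-MG cells in 10% FBS were exposed to compound at concentrations up to 10 μM. Viability was compared with DMSO vehicle.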

The next data set addresses hERG (KCNH2) (Homo sapiens, UniProt Q12809). Description: Inhibition of human ERG at 10 uM by radioligand binding assay.
The next data set relates to U-87 MG. Description: Increase in caspase 3/7 activation in human U87MG cells after 6 to 72 hrs under serum free conditions. Type of data set: functional, cell-based. The settings on record: U-87MG ATCC.

T1 sequence (O14939 whole entry): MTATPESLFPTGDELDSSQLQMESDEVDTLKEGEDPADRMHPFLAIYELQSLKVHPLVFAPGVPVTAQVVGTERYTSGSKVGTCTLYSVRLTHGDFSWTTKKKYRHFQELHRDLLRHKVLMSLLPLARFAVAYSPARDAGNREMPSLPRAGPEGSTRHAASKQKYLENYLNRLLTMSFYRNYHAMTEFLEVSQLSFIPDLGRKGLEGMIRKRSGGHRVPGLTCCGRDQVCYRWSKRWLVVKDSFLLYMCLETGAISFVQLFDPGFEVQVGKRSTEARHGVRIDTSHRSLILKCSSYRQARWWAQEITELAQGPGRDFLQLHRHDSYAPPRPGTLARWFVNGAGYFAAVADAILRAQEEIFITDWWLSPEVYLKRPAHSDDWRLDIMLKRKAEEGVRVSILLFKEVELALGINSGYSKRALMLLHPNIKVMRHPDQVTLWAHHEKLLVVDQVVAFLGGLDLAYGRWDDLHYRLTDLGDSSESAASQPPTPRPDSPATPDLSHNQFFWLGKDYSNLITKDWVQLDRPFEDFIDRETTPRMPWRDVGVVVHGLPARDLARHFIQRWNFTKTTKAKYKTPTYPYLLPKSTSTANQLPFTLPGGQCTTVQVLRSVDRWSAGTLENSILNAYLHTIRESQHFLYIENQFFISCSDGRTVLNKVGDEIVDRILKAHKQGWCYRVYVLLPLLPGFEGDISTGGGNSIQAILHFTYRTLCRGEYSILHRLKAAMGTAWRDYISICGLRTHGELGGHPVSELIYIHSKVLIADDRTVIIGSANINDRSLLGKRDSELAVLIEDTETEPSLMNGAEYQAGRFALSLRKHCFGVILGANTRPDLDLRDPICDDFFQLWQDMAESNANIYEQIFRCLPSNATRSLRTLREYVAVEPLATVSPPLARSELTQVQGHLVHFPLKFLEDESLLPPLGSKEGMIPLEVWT
Chain of hERG (KCNH2) (Q12809 whole entry): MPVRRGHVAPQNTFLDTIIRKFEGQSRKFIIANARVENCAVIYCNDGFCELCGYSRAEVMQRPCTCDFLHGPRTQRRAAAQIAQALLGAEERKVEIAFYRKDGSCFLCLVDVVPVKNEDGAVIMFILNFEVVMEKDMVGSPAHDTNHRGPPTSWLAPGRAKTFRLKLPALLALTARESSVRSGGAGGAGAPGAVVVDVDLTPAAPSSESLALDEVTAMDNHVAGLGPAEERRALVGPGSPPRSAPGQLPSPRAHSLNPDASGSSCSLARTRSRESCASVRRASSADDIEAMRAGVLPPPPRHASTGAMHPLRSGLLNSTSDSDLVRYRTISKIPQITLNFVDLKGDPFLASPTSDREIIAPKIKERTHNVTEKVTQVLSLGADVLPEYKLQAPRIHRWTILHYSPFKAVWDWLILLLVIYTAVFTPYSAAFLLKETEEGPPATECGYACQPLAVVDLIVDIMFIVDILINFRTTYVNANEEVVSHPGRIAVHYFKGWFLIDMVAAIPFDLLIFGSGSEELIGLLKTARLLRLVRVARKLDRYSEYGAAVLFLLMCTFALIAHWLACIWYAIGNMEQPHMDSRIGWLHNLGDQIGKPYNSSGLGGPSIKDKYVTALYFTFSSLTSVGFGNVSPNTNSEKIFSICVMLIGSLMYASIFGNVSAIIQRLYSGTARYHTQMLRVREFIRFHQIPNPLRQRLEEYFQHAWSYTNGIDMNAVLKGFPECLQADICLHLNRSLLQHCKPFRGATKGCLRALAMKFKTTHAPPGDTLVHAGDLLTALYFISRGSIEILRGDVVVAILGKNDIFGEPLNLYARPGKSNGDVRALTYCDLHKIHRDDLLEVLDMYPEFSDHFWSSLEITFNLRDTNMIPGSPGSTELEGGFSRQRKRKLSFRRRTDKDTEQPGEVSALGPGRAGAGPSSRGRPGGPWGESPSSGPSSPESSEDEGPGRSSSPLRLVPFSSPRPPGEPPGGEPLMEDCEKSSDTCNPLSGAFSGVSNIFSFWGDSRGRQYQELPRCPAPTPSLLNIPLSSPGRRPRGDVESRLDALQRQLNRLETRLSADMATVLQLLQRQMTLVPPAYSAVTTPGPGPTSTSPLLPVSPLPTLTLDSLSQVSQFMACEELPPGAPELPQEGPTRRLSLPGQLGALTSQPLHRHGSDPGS

Usually IC50 stands for the concentration that inhibits the measured activity by half. For `C[C@H](CN1CCC2(CC1)C(=O)NCN2c1cccc(F)c1)NC(=O)c1ccc(F)cc1`, the IC50 at Phospholipase D2 [1] turned out to be 1060 nM; at Phospholipase D1, 760 nM.

One may read the AUC as concentration integrated over time. Higher therefore signals high exposure. By inhibition is commonly meant the change of the read-out against control, counted positive when it falls. On to `O=C(NCCN1CCC2(CC1)C(=O)NCN2c1cccc(F)c1)c1ccc(F)c(F)c1`, for which the AUC at 6 h came out at 0.08 µM·h in “in vivo [2]” and 4.61 µM·h in “in vivo [6]”. Besides, in data set [3], the solubility result is listed as “soluble”. Moreover, the inhibition entry at Phospholipase D2 [4] was “Dose-dependent effect”. The Stability result in data set [5] is listed as “Stable”. In addition, the Activity result in data set [7] is “Non-toxic”.

As to `C[C@H](CN1CCC2(CC1)C(=O)NCN2c1cccc(F)c1)NC(=O)c1ccc(Br)cc1`, the IC50 at Phospholipase D2 [1] is 800 nM.

`O=C(NCCN1CCC2(CC1)C(=O)NCN2c1cccc(F)c1)c1ccc(Br)cc1`: the IC50 turned out to be 200 nM at Phospholipase D2 [1] and 1540 nM at Phospholipase D1.

As for `Cc1cccc(N2CNC(=O)C23CCN(C[C@H](C)NC(=O)c2ccc(Br)cc2)CC3)c1`, the inhibition at 10 µM on hERG (KCNH2) was > 50%. Besides, the solubility entry in data set [3] is listed as “soluble”. The outcome in the data set on U-87 MG was Active. Moreover, in data set [5], the Stability result was “Stable”. The Activity result in data set [7] is given as “Non-toxic”.

As to `C[C@H](CN1CCC2(CC1)C(=O)NCN2c1cccc(F)c1)NC(=O)c1ccc(F)c(F)c1`, the IC50 on Phospholipase D2 [1] stood at 3450 nM; on Phospholipase D1 it was 1400 nM.

As for `O=C(NCCN1CCC2(CC1)C(=O)NCN2c1cccc(F)c1)c1ccc(F)cc1`, the IC50 at Phospholipase D2 [1] was found to be 350 nM.

`C[C@@H](CN1CCC2(CC1)C(=O)NCN2c1cccc(F)c1)NC(=O)c1ccc(F)cc1`: the IC50 at Phospholipase D2 [1] came out at 35 nM; at Phospholipase D1, 20 nM.

As to `C[C@@H](CN1CCC2(CC1)C(=O)NCN2c1cccc(F)c1)NC(=O)c1ccc(F)c(F)c1`, the IC50 at Phospholipase D2 [1] was 120 nM; at Phospholipase D1 it was 86 nM.
